Article PMC8317130 (Journal of medicinal chemistry, 2020)
In brackets after ≈: the same amount, converted by molar mass. Entries after “also recorded” stand apart in the source; their conditions may differ. Read-outs that look alike come from different tables or passages of the source. Values belong to the compound of their own block, whether it stands above or below them.

How the values were obtained:
E. faecium ATCC 700221 = experiment: Time-kill assay; format: cell-based; conditions: 5× MIC, 24 hours, 37 °C
VRE strains = experiment: MIC in ambient air versus 5% CO2 on representative enterococcal strains; format: cell-based, Enterococcus; conditions: five representative enterococcal strains
Method in brief: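 CLSI broth microdilution. Enterococci grown overnight on trypticase soy agar at 37 °C, adjusted to 0.5 McFarland, then diluted in TSB to about 5 × 10^5 CFU/mL. Compounds from 10 mg/mL DMSO stocks serially diluted.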

Caco-2 [1] = conditions: cited from earlier work
plasma protein = conditions: cited from earlier work
panel of VRE isolates = experiment: MIC50/MIC90 over panel of eleven VRE clinical isolates; format: cell-based, E. faecium, E. faecalis; conditions: Enterococcus
Aqueous solubility = format: physicochemical; conditions: for solubility at 24 h: PBS buffer, pH 7.4
Caco-2 [2] = experiment: Bi-directional Caco-2 permeability; format: in vitro ADME, human
Method in brief: (§1)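 Bidirectional (A→B and B→A) transport across Caco-2 monolayers, run by a contract lab. Donor/receiver pH 6.5/7.4. Concentrations measured as chromatographic peak areas. Papp (10^-6 cm/s) derived from end-point receiver concentration, incubation time, monolayer area and mid-point donor concentration. Recovery (%) = donor plus receiver amounts at end, relative to donor amount at time zero.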

[3] = In vivo pharmacokinetics, oral gavage; set-up: species or system mice; conditions: male, ICR, mouse, plasma, 10 mg/kg
[4] = Bi-directional Caco-2 permeability; format: in vitro ADME, human; conditions: human, Caco-2
Method in brief: as §1

E. faecium HM-965 = experiment: MIC, broth microdilution; format: cell-based
Method in brief: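 MIC by CLSI broth microdilution against E. faecium HM-965. Cells grown overnight on trypticase soy agar at 37 °C, set to 0.5 McFarland, and diluted in TSB to about 5 × 10^5 CFU/mL. Compounds from 10 mg/mL DMSO stocks serially diluted in plates.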

SMILES: CC(=O)Nc1nnc(S(N)(=O)=O)s1 [AZM, N-(5-sulfamoyl-1,3,4-thiadiazol-2-yl)acetamide]
bacteriostatic or bactericidal activity (E. faecium ATCC 700221): bacteriostatic | activity against VRE strains in presence of 5% CO2 (VRE strains): inactive | Papp A → B (Caco-2 [1]; Caco-2, pH 6): 0.19^f 10^−6 cm/sec | Papp B → A (Caco-2 [1]; Caco-2, pH 6): 0.77^f 10^−6 cm/sec | apparent permeability coefficient, Papp, low-permeable drug class (Caco-2 [1]; Caco-2): < 5e+12 ×10⁻⁶ cm/s | net transport (A➔B) with P-gp inhibitors (Caco-2 [1]; Caco-2): up to 1.92 | net transport (A➔B) (Caco-2 [1]): 0.24 | plasma protein binding (plasma protein): over 90%

SMILES: NS(=O)(=O)c1nnc(NC(=O)CC2CCCCC2)s1 [Compound 20, 2-Cyclohexyl-N-(5-sulfamoyl-1,3,4-thiadiazol-2-yl)acetamide]
activity against VRE strains in presence of 5% CO2 (VRE strains): inactive

MIC90 (panel of VRE isolates; read-out: MIC90 converted to molar cellular potency): 0.0942 µM | maximum solubility relative to MIC against E. faecium HM-965 (Aqueous solubility): approximately 1500 fold | solubility at 24 h (Aqueous solubility): 10.4 µg/mL (≈ 32.7 µM) | net transport (A➔B) (Caco-2 [2]; Caco-2, pH 6.5/7.4): 0.46 | concentration at 1440 min [3]: 0 ng/mL
SMILES: NS(=O)(=O)c1nnc(NC(=O)CCC2CCCCC2)s1 [Compound 22, 3-Cyclohexyl-N-(5-sulfamoyl-1,3,4-thiadiazol-2-yl)propanamide]
bacteriostatic or bactericidal activity (E. faecium ATCC 700221): bacteriostatic

maximum solubility relative to MIC against E. faecium HM-965 (Aqueous solubility): approximately 40 fold | solubility at 24 h (Aqueous solubility): 39 µg/mL (≈ 127 µM) | recovery [4]: 83% | concentration of molecule in the receiver chambers (Caco-2 [2]; Caco-2 permeability assay): below the limit of detection
SMILES: NS(=O)(=O)c1nnc(NC(=O)CN2CCOCC2)s1 [Compound 26, 2-(Morpholin-1-yl)-N-(5-sulfamoyl-1,3,4-thiadiazol-2-yl)acetamide]
bacteriostatic or bactericidal activity (E. faecium ATCC 700221): bacteriostatic

SMILES: NS(=O)(=O)c1nnc(NCC2CCCCC2)s1 [Compound 30, 5-((cyclohexylmethyl)amino)-1,3,4-thiadiazole-2-sulfonamide]
anti-VRE activity (in words) (E. faecium HM-965): inactive against VRE

SMILES: CC(=O)Nc1nnc(S(C)(=O)=O)s1 [Compound 33, N-(5-(Methylsulfonyl)-1,3,4-thiadiazol-2-yl)acetamide]
anti-VRE activity (in words) (E. faecium HM-965): abolished the anti-VRE activity; also recorded: inactive against VRE strains; also recorded: complete loss of activity

SMILES: CC(=O)Nc1ncc(S(N)(=O)=O)s1 [Compound 34, N-(5-sulfamoylthiazol-2-yl)acetamide]
anti-VRE activity (in words) (E. faecium HM-965): abrogated activity against VRE; also recorded: complete loss of anti-VRE activity

SMILES: CC(=O)Nc1ccc(S(N)(=O)=O)cc1 [Compound 35, N-(4-sulfamoylphenyl)acetamide]
anti-VRE activity (in words) (E. faecium HM-965): complete loss of activity

SMILES: CC(=O)NC[C@H]1CN(c2ccc(N3CCOCC3)c(F)c2)C(=O)O1 [linezolid, reference compound]
bacteriostatic or bactericidal activity (E. faecium ATCC 700221): bacteriostatic

SMILES: CN[C@H](CC(C)C)C(=O)N[C@H]1C(=O)N[C@@H](CC(N)=O)C(=O)N[C@H]2C(=O)N[C@H]3C(=O)N[C@H](C(=O)N[C@H](C(=O)O)c4cc(O)cc(O)c4-c4cc3ccc4O)[C@H](O)c3ccc(c(Cl)c3)Oc3cc2cc(c3O[C@@H]2O[C@H](CO)[C@@H](O)[C@H](O)[C@H]2O[C@H]2C[C@](C)(N)[C@H](O)[C@H](C)O2)Oc2ccc(cc2Cl)[C@H]1O [vancomycin, reference compound]
MIC90 (panel of VRE isolates): > 64 µg/mL
